Screening results as filed in PubChem BioAssay.
Env fusion inh: HIV envelope-mediated fusion inhibition; HeLa-JRFL Env/CEM21 cell fusion, luciferase; inhibition, % at 12.3 µM; 360,000 compounds, 1.1% hits; AID 651610;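 active = mean replicate inhibition score of at least 50 and every replicate individually at or above 50; inconclusive = only one of the two criteria met; inactive = mean below 50 and not all replicates reaching 50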;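 also: 0% = plate neutral controls and 100% = maraviroc near 300 nM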
FN deposit inh: fibronectin deposition inhibition. AH1F fibroblasts, Alexa488-fibronectin deposition fluorescence, overnight. inhibition, % at 12.6 µM. 350,000 compounds, 0.086% hits;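 active = mean inhibition across replicates of 30% or more, regardless of how many single replicates reach that level; inconclusive = mean under 30% yet at least half of replicates reach 30%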;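 also: positive control wells lacked labelled fibronectin entirely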
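material = AH1F fibroblast monolayer depositing Alexa488-labelled fibronectin into matrix | amount = 10000 AH1F cells/well | buffer or medium = DMEM plus 2% serum, read in PBS | incubation = 1 h cell adhesion before compound, then overnight fibronectin incubation | detection = fluorescence at 485 nm excitation, 525 nm emission | evaluation = percent inhibition as loss of matrix-bound fibronectin fluorescence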
PvdQ inh: blocks Pseudomonas aeruginosa PvdQ acylase activity; purified PvdQ acylase, fluorescence plate reader; inhibition, % at 10 µM; 340,000 compounds, 0.063% hits; AID 488965; in the data active = inhibition above about 30%, passing the limit was not always enough; inconclusive = no clear call, values can overlap the other calls;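 also: 0% = vehicle neutral wells and 100% = reference inhibitor wells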
PDI turbidity: inhibitors of human protein disulfide isomerase; P07237; PDI insulin aggregation turbidity, A650, 90 min; inhibition, % at 10 µM; 350,000 compounds, 0.052% hits;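 active = mean inhibition across replicates of 30% or more, whatever share of single replicates reach that level; inconclusive = mean inhibition below 30% while every single replicate reaches 30%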
Target sequence (P07237 whole entry, looked up): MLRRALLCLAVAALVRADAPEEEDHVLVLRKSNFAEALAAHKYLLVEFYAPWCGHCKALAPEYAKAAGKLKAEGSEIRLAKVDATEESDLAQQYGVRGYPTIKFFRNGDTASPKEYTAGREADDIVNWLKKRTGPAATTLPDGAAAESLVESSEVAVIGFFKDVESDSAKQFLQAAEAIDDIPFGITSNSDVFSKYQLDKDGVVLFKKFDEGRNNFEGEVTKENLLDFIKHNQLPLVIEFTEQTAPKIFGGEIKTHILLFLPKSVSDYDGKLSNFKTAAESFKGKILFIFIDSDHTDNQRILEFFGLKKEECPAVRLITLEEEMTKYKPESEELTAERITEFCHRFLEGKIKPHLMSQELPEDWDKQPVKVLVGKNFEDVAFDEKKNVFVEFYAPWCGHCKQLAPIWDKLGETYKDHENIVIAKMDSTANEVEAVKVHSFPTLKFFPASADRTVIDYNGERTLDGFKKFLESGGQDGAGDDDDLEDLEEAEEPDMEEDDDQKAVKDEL
rRNA inh HTS: inhibits bacterial ribosomal RNA function over humanized ribosomes; E. coli WT GFP vs humanized-ribosome RFP mutants, fluorescence, 24 h; stronger effect = lower value; DMSO median 0, no signal -100; GFP signal change (wild-type ribosome), % (test concentration not listed); 350,000 compounds, 1.6% hits; AID 720706;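 active = significant combined selectivity score with lowered wild-type GFP, culture density cut under 30%, mutant RFP and density less affected; inactive = any of these conditions unmet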
ERp5 block: blocks human ERp5 reductase activity on insulin | 350,000 compounds, 0.05% hits | inhibition, % at 9.99 µM | Q15084 | ERp5 insulin aggregation, absorbance 650 nm, 90 min | AID 651711;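 active = mean replicate inhibition above about 25%, with every replicate also reaching it, limit read from the data, passing the limit was not always enough; inconclusive = only one of those two criteria met; inactive = neither criterion met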
Starred values were filed as active, the others as inactive; ? = inconclusive; / = not tested or not shown; + = active, no number; [ ] = another dose, or the depositor's remark. Hits are enriched below; roughly 2.2% of the tested compounds scored in any of these assays.

SMILES	Env fusion inh	FN deposit inh	PvdQ inh	PDI turbidity	rRNA inh HTS	ERp5 block
COc1ccc(-c2oc3ncnc(NCCCN4CCOCC4)c3c2-c2ccc(OC)cc2)cc1	?	+	-7.3	-2.3	/	/
CC1C=NC(S(=O)(=O)N2CC[C@@H]3[C@@H](CO)N(C)c4ccc(-c5cccc(F)c5)cc4[C@@H]32)=N1 (stereo partly specified)	/	-17.1	/	/	-34.8	4.9
O=C(NN1C(=O)/C(=C/c2cccs2)SC1=S)c1ccncc1	-6.7	-3.6	-10.8	17.3	-29.4*	2.5
C[C@H]1CN([C@@H](C)CO)C(=O)Cc2cc(NC(=O)Nc3cccc4ccccc34)ccc2O[C@H]1CN(C)Cc1ccc(C(F)(F)F)cc1	2.6[16.7 µM]	/	/	/	0.3	69.0*
COc1cccc2c1C(=O)c1c(O)c3c(c(O)c1C2=O)C[C@@](O)(C(=O)CO)C[C@@H]3OC1CC(N)C(O)C(C)O1 (stereo partly specified)	-200.8	-1.3	-8.2	16.5	8.4	7.3
Cc1noc(C)c1NC(=O)N[C@H]1C=C[C@H](CC(=O)N2CCN(C)CC2)O[C@@H]1CO	1.8[16.7 µM]	/	/	/	3.3	1.1
CO[C@@H]1CN(C)C(=O)c2ccc(NC(=O)Nc3ccccc3F)cc2OC[C@@H](C)N(C(C)=O)C[C@H]1C	/	/	/	/	-0.5	-1.8
CN1CCN(C(=O)C[C@@H]2CC[C@H]3[C@@H](COC[C@H](O)CN3C(=O)Nc3cc(Cl)cc(Cl)c3)O2)CC1	/	-0.5	/	/	-25.1	-3.2
CC(C)NC(=O)N(C)C[C@@H]1Oc2ccc(NC(=O)C3CC3)cc2CC(=O)N([C@@H](C)CO)C[C@@H]1C	59.1*[16.7 µM]	/	/	/	2.5	6.5
O=C(Nc1ccc(NC(=O)c2cccc([N+](=O)[O-])c2)cc1)c1cccc([N+](=O)[O-])c1	14.7	-1.2	1.9	13.2	16.2	4.2
CCCN(CC(=O)Nc1ccccc1OC)C(=O)c1cc(S(=O)(=O)NCc2ccccc2)ccc1C	35.0	/	-10.2	-4.2	5.2	5.5
NC(=O)Cn1c(S(=O)(=O)Cc2ccccc2)nc2ccccc21	-46.6	-28.2	-2.6	8.4	/	/
CC(C(=O)NC(C)(C)C)n1c(-c2ccccc2)nc2ccccc21 (stereo unspecified)	-5.2	5.4	/	/	1.4	3.4
COc1ccc(NC(=O)N(C)C[C@H]2Oc3c(NC(=O)Nc4ccc(F)cc4)cccc3C(=O)N([C@H](C)CO)C[C@H]2C)cc1	-10.1[16.7 µM]	/	/	/	3.4	-1.8
CN(C)CCCN(C(=O)CCc1ccccc1)c1nc2c(F)cccc2s1	/	/	-10.5	26.1	/	/
CCC(=O)N(C)C[C@H]1Oc2ncc(C#CCc3ccccc3)cc2C(=O)N([C@@H](C)CO)C[C@H]1C	/	/	/	/	-3.8	14.7
COCC(=O)Nc1ccc2c(c1)[C@H]1C[C@@H](CC(=O)NCc3ccccc3OC)O[C@@H](CO)[C@H]1O2	/	-0.7	/	/	2.9	/
Cn1nc(C(C)(C)C)cc1C(=O)NCc1ccc(N2CCCC2=O)cc1	64.1*	3.0	-0.9	2.5	/	/
CCC(C)N=Cc1c(Nc2ccccc2)nc2c(C)cccn2c1=O (stereo unspecified)	1.2	2.1	-3.9	-4.9	18.2	5.4
O=C(N/N=C/c1ccco1)c1cc(-c2ccc(Br)s2)[nH]n1	-3.8	-2.4	-5.3	12.5	0.0	1.8
CCCC(=O)Nc1ccc2c(c1)C(=O)N(C)C[C@@H](OC)[C@H](C)CN(C(=O)c1cnccn1)[C@@H](C)CO2	/	2.4	/	/	1.3	-2.1
COCCCNC(=S)Nc1cc2oc3ccccc3c2cc1OC	67.6*	/	5.1	0.5	-11.9	1.8
CCOc1cc(CNc2ccc(OC)cc2)cc(Br)c1OCC(=O)NC(C)(C)C	/	/	-12.1	15.1	-25.4*	-2.3
COCc1cn(CC[C@@H]2CC[C@@H](NC(=O)c3ccccc3)[C@@H](CO)O2)nn1	4.7[16.7 µM]	/	/	/	4.2	-2.4
Cc1cccc(COC[C@H](Cc2ccccc2)N2CCN(C(=O)c3cccc(Cl)c3)CCC2=O)c1	74.7*	2.1	/	/	-28.0	3.9
SMILES	Env fusion inh	FN deposit inh	PvdQ inh	PDI turbidity	rRNA inh HTS	ERp5 block
CCSCCc1nnc(NC(=O)Nc2cccc(C(F)(F)F)c2)s1	70.4*	1.1	4.1	-11.3	/	-1.0
COc1cc(/C=N/Nc2ncnc3sc4c(c23)CCC4)ccc1O	29.4	4.8	5.6	-12.9	-20.0*	-0.7
O=C(NC1CCCCC1)C(c1cccs1)N(C(=O)Cc1c[nH]c2ccccc12)c1ccc(F)cc1 (stereo unspecified)	87.2*	1.0	7.4	8.1	/	/
COC(=O)[C@@]12C[C@@H](CC(=O)NCc3ccc(OC)c(OC)c3)C(=O)N(CCc3ccc(OC)c(OC)c3)C1=CCC(C)(C)C2	67.1*	/	/	/	-10.4	-1.2
COc1ccc(NS(=O)(=O)c2cccc3cccnc23)cc1	-8.9	-1.9	6.9	1.7	/	/
Cc1cccc(COC[C@H](Cc2ccccc2)N2CCN(C(=O)c3cc(Cl)cc(Cl)c3)CCC2=O)c1	91.9*	11.6	/	/	11.6	2.8
COCCn1c(SCC(=O)Nc2cccnc2Cl)nc2ccccc21	/	0.3	-1.9	2.8	-3.7	-7.2
c1ccc(-c2[nH]ncc2CN2CCN(Cc3ccc4c(c3)OCO4)CC2)cc1	-3.0	-4.3	-11.8	2.7	-46.8*	-1.1
Cc1noc(C)c1S(=O)(=O)Nc1ccc2c(c1)C(=O)N([C@@H](C)CO)C[C@H](C)[C@@H](CN(C)C(=O)Nc1ccc(F)cc1)O2	-0.6[16.7 µM]	1.9	/	/	-1.6	/
COc1ccc(-c2noc(CSc3nnc(Cc4ccccc4)n3-c3cccc(C)c3)n2)cc1OC	/	/	-11.7	4.4	-26.2*	3.2
O=C(C[n+]1cc(-c2ccc(Cl)cc2)n2c1CCCCC2)c1ccccc1	-16.6	-10.8	-13.8	2.8	-51.2*	-0.4
O=c1[nH]c2ccccc2cc1CN(Cc1cccnc1)S(=O)(=O)c1ccc(Cl)cc1	4.5	-5.2	4.9	-3.5	-45.0*	2.9
C[C@@H]1CN([C@H](C)CO)C(=O)Cc2cc(NS(=O)(=O)c3ccc(F)cc3)ccc2O[C@@H]1CN(C)C	-6.9[16.7 µM]	/	/	/	1.5	1.9
C[N+]1(C)CCC(=C2c3ccccc3CC(=O)c3sccc32)CC1	63.8*	4.2	-12.0	-1.6	/	/
Cc1ccc(NC(=O)CCC(=O)N/N=C/c2ccc(O)cc2O)cc1	16.0	-9.4	-17.2	16.2	-12.2*	1.6
CCCC(=O)Nc1ccc2c(c1)OC[C@@H](C)N(C(=O)CN(C)C)C[C@@H](C)[C@H](OC)CN(C)C2=O	12.4[16.7 µM]	-3.5	/	/	-0.8	2.1
S=c1[nH]nc(COc2ccccc2)n1/N=C/c1ccccc1Cl	-7.4	7.7	-8.6	-1.5	-24.2*	3.3
CNc1cccnc1C=NNC(N)=S	81.4*	7.9	9.0	-5.3	30.8	3.6
CCC1CN(C(=O)NCc2ccccc2)c2ccccc2O1 (stereo unspecified)	-13.4	3.0	2.7	-3.5	-21.5*	8.7
C=CCc1c(C)nc2c(OC)cccc2c1Cl	-31.4	7.3	-13.7	-5.6	-20.9	3.7
